EBV gp42 inh: Epstein-Barr virus gp42 inhibitors, primary screen, biochemical, uHTS, fluorescence polarization. hit rate 0.42% among 220,000. inhibition, % (tested at 21.74 µM). Fluorescence polarization binding assay, mP read-out; in the data active means inhibition above about 50%
Target sequence (Q1HVG2 whole entry, looked up): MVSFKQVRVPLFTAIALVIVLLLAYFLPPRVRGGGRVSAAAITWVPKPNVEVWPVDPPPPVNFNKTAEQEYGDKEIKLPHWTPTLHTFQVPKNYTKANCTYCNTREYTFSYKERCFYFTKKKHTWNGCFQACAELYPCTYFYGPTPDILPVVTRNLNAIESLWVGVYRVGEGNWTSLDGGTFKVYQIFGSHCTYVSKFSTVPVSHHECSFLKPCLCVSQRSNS
GLD-1 RNA inh: GLD-1/TGE RNA complex disruptors, primary screen, biochemical, fluorescence polarization; Female germline-specific tumor suppressor gld-1 (Caenorhabditis elegans), Q17339; purified GLD-1 + fluorescein TGE RNA; inhibition, % at 5.96 µM; hit rate 0.44% among 320,000; AID 2280, 2010;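 active means percent inhibition above a per-plate cutoff, the plate mean of test compounds plus 3 SD, cut at about 30% in these data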
Target sequence (Q17339 whole entry, looked up): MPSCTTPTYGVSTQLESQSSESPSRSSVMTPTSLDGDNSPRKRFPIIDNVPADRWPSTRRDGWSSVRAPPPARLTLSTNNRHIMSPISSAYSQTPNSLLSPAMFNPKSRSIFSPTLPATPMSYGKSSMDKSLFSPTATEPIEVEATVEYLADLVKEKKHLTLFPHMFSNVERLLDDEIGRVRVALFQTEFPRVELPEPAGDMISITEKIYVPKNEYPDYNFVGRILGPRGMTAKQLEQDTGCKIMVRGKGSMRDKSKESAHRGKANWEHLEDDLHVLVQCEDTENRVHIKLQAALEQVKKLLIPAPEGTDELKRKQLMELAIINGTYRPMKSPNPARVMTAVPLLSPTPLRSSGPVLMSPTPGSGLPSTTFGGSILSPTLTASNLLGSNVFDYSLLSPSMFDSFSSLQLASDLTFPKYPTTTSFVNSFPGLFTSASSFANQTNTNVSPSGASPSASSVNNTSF
IMP-1 inhibitor: IMP-1 metallo-beta-lactamase inhibitors, primary screen, biochemical, epi-absorbance readout, Pseudomonas aeruginosa enzyme; metallo-beta-lactamase IMP-1 (Pseudomonas aeruginosa); purified IMP-1, nitrocefin hydrolysis, epi-absorbance fluorescence; inhibition, % at 5.6 µM; hit rate 0.45% among 290,000; AID 1556, 2009;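 active means inhibition above the mean plus 3 SD of all compounds in the same screening run, cut at about 4.5% in these data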
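Test system: recombinant IMP-1 enzyme, purified / Medium: HEPES buffer pH 7.1 with ZnSO4 and Brij 35 / Doses: single dose, 5.6 µM / Times: 25 °C, 15 min preincubation, 25 min reaction / Detection: Epi-absorbance via hydrolysed-nitrocefin quenching of white-plate fluorescence, 480/530 nm, EDTA stop / Evaluation: percent inhibition from optical density relative to buffer-blank wells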
Bcl-xL primary: inhibitors of human Bcl-xL, primary screen, biochemical, fluorescence polarization, HTS. Bcl-2-like protein 1 (Homo sapiens), Q07817. GST-Bcl-xL / FITC-Bim BH3 peptide fluorescence polarization. inhibition, % at 10.9 µM. hit rate 0.7% among 320,000. AID 2129, 2009;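 active means inhibition above the mean of all tested compounds plus 3 SD, cutoff set per campaign, cut at about 30% in these data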;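 further: inhibitors lower millipolarization by displacing the labeled peptide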
VIM-2 inhibitor: VIM-2 metallo-beta-lactamase inhibitors, primary screen, biochemical, epi-absorbance readout, Pseudomonas aeruginosa enzyme; inhibition, % at 5.6 µM; hit rate 0.89% among 290,000; purified VIM-2, nitrocefin hydrolysis, epi-absorbance fluorescence;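 active means inhibition above the mean of all tested compounds plus 3 SD, cutoff set per screening run, cut at about 7.5% in these data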;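 further: red hydrolysis product quenches plate fluorescence so inhibitors raise well fluorescence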
MEX-5 binding: MEX-5 zinc finger RNA-binding disruptors – biochemical, C. elegans, fluorescence polarization, MLPCN library, primary screen; Zinc finger protein mex-5 (Caenorhabditis elegans), Q9XUB2; MEX-5/FITC-TCR2 RNA binding; active compounds read low; activity score (negative = inhibition of binding), % at 10 µM; hit rate 0.38% among 300,000; AID 1832, 2009;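 active means inhibition past about -25% in most replicates, and total fluorescence under double the plate's negative control median, limit read from the data; inconclusive means replicates evenly split on the limit, or fluorescence at least double controls; inactive means too little inhibition in most replicates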
Of the large screens only hits and unclear results are named; the others gave an inactive call. Most compounds without a hit are left out; they make up all but 2.2% or so of the library.

CC(=O)c1ccc2c(c1)C1C(Cl)C(Sc3ccccc3[N+](=O)[O-])CC1C(C(=O)O)N2 (stereo unspecified)	none (no result: MEX-5 binding)
COc1cc(/C=C2/C(=O)NC(=O)N(c3ccccc3)C2=O)ccc1O	none
CC(C)Sc1nnc(OC(=O)N(C)C)n1-c1ccccc1	none
COc1ccc(CN2C(=O)NC(=O)/C(=C\c3ccco3)C2=O)cc1	MEX-5 binding -46
Cn1c(O)c(Cc2ccc(OCc3ccccc3)cc2)c(=O)n(C)c1=O	none (no result: EBV gp42 inh)
COC(=O)C1=C(c2cccc(OC)c2OC)C[C@@H]2CC[C@H]1N2C(=O)NCc1ccco1	none (no result: EBV gp42 inh, IMP-1 inhibitor, VIM-2 inhibitor)
CCOc1ccc(C(C)=O)cc1Cn1ccsc1=N	none (no result: EBV gp42 inh, GLD-1 RNA inh, Bcl-xL primary)
CN1C(=O)C(=Cc2ccc(N3CCCCCC3)cc2)C(=O)N(C)C1=O	EBV gp42 inh 84
CS(=O)(=O)N1CCN(C(=N)N[N+](=O)[O-])CC1	none
CC1=NCCc2c1[nH]c1cc(O)ccc21	GLD-1 RNA inh active, Bcl-xL primary active (no result: EBV gp42 inh, IMP-1 inhibitor, VIM-2 inhibitor, MEX-5 binding)
CN1C(=O)/C(=C\N2CCc3ccccc32)C(=O)NC1=S	EBV gp42 inh 90
CCOC(=O)c1c(N)n(Cc2ccco2)c2nc3ccccc3nc12	GLD-1 RNA inh 62, Bcl-xL primary 43 (no result: MEX-5 binding)
Cc1cccc2c1=NC(=O)/C(=C/c1c(O)[nH]c(=O)[nH]c1=O)C=2	none
NC(=O)Cn1cc(C=C2C(=O)NC(=O)NC2=O)c2ccccc21	MEX-5 binding -74 (no result: EBV gp42 inh, GLD-1 RNA inh, Bcl-xL primary)
Clc1ccccc1C1=NCc2nncn2-c2sc(Br)cc21	none (no result: EBV gp42 inh, IMP-1 inhibitor, VIM-2 inhibitor, MEX-5 binding)
COCC(C)OC(=O)c1c(N)n(Cc2ccco2)c2nc3ccccc3nc12 (stereo unspecified)	GLD-1 RNA inh 39, Bcl-xL primary 34
O=C(O)c1cccc2c1NC(C(=O)O)C1CC(Sc3ccccc3[N+](=O)[O-])C(Cl)C21 (stereo unspecified)	IMP-1 inhibitor 5.2, Bcl-xL primary 62 (no result: MEX-5 binding)
Nc1ncnc2c1ccn2[C@@H]1O[C@H](CO)[C@@H](O)[C@H]1O	none (no result: EBV gp42 inh, IMP-1 inhibitor, VIM-2 inhibitor)
COC(=O)Cn1cc(C=C2C(=O)NC(=O)NC2=O)c2ccccc21	MEX-5 binding -27 (no result: EBV gp42 inh)
Cn1cccc1/C=C1\C(=O)NC(=O)N(CCC2=CCCCC2)C1=O	MEX-5 binding -37 (no result: GLD-1 RNA inh, Bcl-xL primary)
CC(=O)c1ccc(OCC(=O)N2CCCC(N(C)Cc3ccccc3)C2)cc1 (stereo unspecified)	none (no result: EBV gp42 inh)
Oc1cc2c(cc1O)[C@H]1c3ccccc3CN[C@@H]1CC2	MEX-5 binding -57
CCCCc1nc(N2CCNCC2)c(C#N)c2c1CSC(C)(C)C2	none
C/C(=N\N1CCCCCC1)c1c(O)n(C2CCCCC2)c(=O)[nH]c1=O	none
CCCCCCn1c(O)c(/C=N/N2CCCCCC2)c(=O)[nH]c1=O	none
CCCOc1ccccc1C1SCC(=O)Nc2c1c(=O)[nH]n2C(C)CCC (stereo unspecified)	VIM-2 inhibitor 8.7
O=C1NC(=O)N(c2ccccc2)C(=O)/C1=C/c1ccc(Sc2ccccc2)o1	none
Nc1c2c(nc3ccccc13)CCN(Cc1ccccc1)C2	GLD-1 RNA inh 97, Bcl-xL primary 167 (no result: EBV gp42 inh)
O=C1NC(=O)N(c2cccc(Cl)c2)C(=O)/C1=C\c1ccc(Sc2nc3ccccc3[nH]2)o1	Bcl-xL primary 91
CC(=O)O[C@H]1CC[C@@]2(C)[C@H](C1)C(=O)C[C@H]1[C@@H]3CC[C@@H]4[C@@H](CN5C[C@@H](C)CC[C@H]5[C@@]4(C)O)[C@@H]3C[C@@H]12	none (no result: EBV gp42 inh)
CN1C(=O)/C(=C/c2cccn2-c2ccc3ccccc3c2)C(=O)NC1=S	none
Cc1cc(/C=C2\C(=O)NC(=O)N(Cc3ccccc3)C2=O)c(C)n1C1CC1	MEX-5 binding -58
O=C(O)C1CN2CCC1CC2 (stereo unspecified)	Bcl-xL primary 33
NC(=S)c1cn(C2OC(CO)C(O)C2O)c2ncnc(N)c12 (stereo unspecified)	IMP-1 inhibitor 12
CCN(CC)P(=O)(NC(=O)c1cccn1C)N(CC)CC	none
COc1ccc(CN2C(=O)NC(=O)/C(=C\c3cc(OC)c(OC)c(OC)c3)C2=O)cc1	none
COc1cccc(N2C(=O)NC(=O)/C(=C/c3ccc4c(c3)Cc3ccccc3-4)C2=O)c1	MEX-5 binding -43
O=C(c1cccs1)C1CN2CCC1CC2 (stereo unspecified)	none
Cn1cccc1/C=C1\C(=O)NC(=O)N(Cc2ccccc2Cl)C1=O	EBV gp42 inh 58 (no result: GLD-1 RNA inh, Bcl-xL primary, MEX-5 binding)
CN(C)[C@@H]1C(=O)C(C(N)=O)=C(O)[C@@]2(O)C(=O)C3=C(O)c4c(O)cccc4[C@@](C)(O)[C@H]3[C@H](O)[C@@H]12	GLD-1 RNA inh 93, Bcl-xL primary 153, MEX-5 binding -84
CN(C)c1ccc(NC(=O)CN2C(=O)CN=C(c3ccccc3)c3cc(Cl)ccc32)cc1	IMP-1 inhibitor 4.5
O=c1[nH]c2ccccc2n1CCCN1CCC(n2c(=O)[nH]c3cc(Cl)ccc32)CC1	Bcl-xL primary 37
O=c1[nH]c(=S)[nH]c(O)c1/C=C1/C=c2ccccc2=N1	Bcl-xL primary 68 (no result: EBV gp42 inh)
Cc1ncc([N+](=O)[O-])n1CCOC(N)=O	none
Cc1ccc(S(=O)(=O)NCCC(=O)Nc2ccc(Cl)cc2C(=O)c2ccccc2)cc1	none
CN1C(=O)N(C)C(=O)C2(Cc3cc(NC(=O)c4ccc(F)cc4)ccc3N3CCCC32)C1=O (stereo unspecified)	none (no result: EBV gp42 inh)
CCCC(C)n1[nH]c(=O)c2c1NC(=O)CSC2c1ccc(OC)cc1 (stereo unspecified)	none
Cc1ccc(S(=O)(=O)N[C@@H](CCCCN)C(=O)CCl)cc1	Bcl-xL primary 32 (no result: EBV gp42 inh, IMP-1 inhibitor, VIM-2 inhibitor)
N#Cc1c(N2CCNCC2)nc(-c2ccco2)c2c1CCCC2	VIM-2 inhibitor 8.9
O=C1NC(=O)N(c2ccccc2F)C(=O)/C1=C/c1ccc(Sc2nc3ccccc3[nH]2)o1	Bcl-xL primary 54 (no result: MEX-5 binding)
NC(Cc1cc(O)c(O)cc1O)C(=O)O (stereo unspecified)	Bcl-xL primary 67 (no result: EBV gp42 inh, IMP-1 inhibitor, VIM-2 inhibitor, MEX-5 binding)
COc1ccc(-n2c(-c3ccccc3[N+](=O)[O-])nc3ccccc3c2=O)cc1	none (no result: EBV gp42 inh, GLD-1 RNA inh, Bcl-xL primary)
CCN(CC)CCN/N=C(\C)c1c(O)[nH]c(=O)[nH]c1=O	none
CCn1cc(C=C2C(=O)NC(=O)NC2=O)c2ccccc21	Bcl-xL primary 136, MEX-5 binding -46 (no result: EBV gp42 inh)
O=c1[nH]c(O)c(C=NCCc2ccccc2)c(=O)[nH]1	none
O=c1[nH]c(O)c(/C=C2\C=Nc3ccc(OCc4ccccc4)cc32)c(=O)[nH]1	GLD-1 RNA inh 46, Bcl-xL primary 167, MEX-5 binding inconclusive (no result: EBV gp42 inh)

Bioassay records deposited in PubChem BioAssay by several laboratories.
